Data from ChEMBL document CHEMBL3259708, “Thienoquinolines as novel disruptors of the PKCε/RACK2 protein-protein interaction” (J Med Chem, 2014).
Each block holds one compound with its values, some of them ahead of it. The source made the active and inactive calls. The rule behind the calls is not given here.

Legend:
[1] = biological target: T1, Protein kinase C epsilon type (Homo sapiens) (UniProt Q02156); assay: (§1) Inhibition of recombinant PKCepsilon (unknown origin)-MBP-tagged RACK2 interaction after 1 hr by ELISA-based assay relative to untreated control; set-up: residual binding, % of control: concentration or dose not given beside the values; details: for residual binding, % of control: values are per cent of control
T1 sequence (whole entry): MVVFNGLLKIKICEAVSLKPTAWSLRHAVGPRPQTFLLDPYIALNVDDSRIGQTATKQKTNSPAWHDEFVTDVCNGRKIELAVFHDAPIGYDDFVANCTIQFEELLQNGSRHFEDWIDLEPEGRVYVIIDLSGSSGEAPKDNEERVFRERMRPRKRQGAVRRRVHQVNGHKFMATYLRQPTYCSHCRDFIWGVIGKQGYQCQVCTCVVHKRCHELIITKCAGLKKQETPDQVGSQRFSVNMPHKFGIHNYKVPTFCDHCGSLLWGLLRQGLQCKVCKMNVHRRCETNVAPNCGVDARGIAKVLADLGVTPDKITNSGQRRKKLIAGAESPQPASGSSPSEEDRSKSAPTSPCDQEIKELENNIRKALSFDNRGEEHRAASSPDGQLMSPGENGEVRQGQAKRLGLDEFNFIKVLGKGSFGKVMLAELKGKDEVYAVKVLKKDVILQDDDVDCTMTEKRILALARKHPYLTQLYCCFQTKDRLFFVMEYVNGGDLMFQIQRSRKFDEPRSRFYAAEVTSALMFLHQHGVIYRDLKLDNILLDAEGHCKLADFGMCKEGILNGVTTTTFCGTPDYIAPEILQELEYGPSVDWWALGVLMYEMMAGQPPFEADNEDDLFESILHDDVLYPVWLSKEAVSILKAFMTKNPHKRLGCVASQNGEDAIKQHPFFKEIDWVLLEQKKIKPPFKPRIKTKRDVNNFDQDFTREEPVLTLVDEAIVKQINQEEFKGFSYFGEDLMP
Summary of the method: (§2)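 ELISA: plates coated with 100 ng recombinant PKCε in 20 mM Tris-HCl/100 mM NaCl pH 7.5 overnight at 4 °C, blocked with 3% BSA; PKCε activated 10 min at 30 °C with 60 μg/mL phosphatidylserine and 100 nM TPA; RACK2-MBP preincubated with agent 30 min, then 500 ng added for 1 h binding; anti-RACK2/HRP detection, ABTS at 420 nm; four experiments, quadruplicates, normalized to control; IC50 via CalcuSyn.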

[2] = biological target: T2, Protein kinase C epsilon type (Homo sapiens, UniProt Q02156); assay: as §1; summary of the method: as §2
T2 sequence (Q02156 whole entry): T1 sequence (whole entry)

[3] = biological target: T1, Protein kinase C epsilon type (Homo sapiens); assay: Inhibition of recombinant PKCepsilon (unknown origin)-MBP-tagged RACK2 interaction at 10 uM after 1 hr by ELISA-based assay relative to untreated control; details: values are per cent of control; summary of the method: as §2
[4] = biological target: Protein kinase C beta type (Homo sapiens) (UniProt P05771); assay: Inhibition of recombinant GST-tagged PKCbeta2 (unknown origin)-His-tagged RACK1 interaction after 1 hr by ELISA-based assay relative to untreated control
Summary of the method: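 ELISA: 200 ng His-tagged RACK1 coated overnight at 4 °C; agent added 30 min at room temperature; 500 ng GST-PKCβII activated with CaCl2, phosphatidylserine and TPA for 10 min, then bound 1 h; detected with anti-GST and HRP secondary, ABTS colour at 420 nm.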

[5] = biological target: T1, Protein kinase C epsilon type (Homo sapiens); assay: Inhibition of PKCepsilon translocation to cell membrane in human PC3 cells at 25 to 50 uM by densitometric analysis; assay type: cell-based; details: PC-3
Summary of the method: (§3)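 PC-3 cells starved 16 h, agent 30 min, then 50 nM TPA 5 min; lysed and split into cytosolic and membrane fractions; Western blot for PKCε, PKCε pSer729 or PKCδ, with IGFI-βR (membrane) and GAPDH (cytosol) loading controls; densitometry of four independent experiments, normalized to control, t test.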

[6] = biological target: T1, Protein kinase C epsilon type (Homo sapiens); assay: Inhibition of TPA-induced PKCepsilon Ser729 phosphorylation in human PC3 cell membrane at 25 to 50 uM by densitometric analysis; assay type: cell-based; details: PC-3; summary of the method: as §3
[7] = biological target: T1, Protein kinase C epsilon type (Homo sapiens); assay: Inhibition of phosphorylated form of PKCepsilon translocation to cell membrane in human PC3 cells at 25 to 50 uM by densitometric analysis; assay type: cell-based; details: PC-3; summary of the method: as §3
[8] = biological target: Protein kinase C delta type (Homo sapiens) (UniProt Q05655); assay: Inhibition of PKCdelta translocation to cell membrane in human PC3 cells at 25 to 50 uM by densitometric analysis; assay type: cell-based; details: PC-3; summary of the method: as §3
[9] = biological target: T1, Protein kinase C epsilon type (Homo sapiens); assay: Inhibition of TPA-induced PKCepsilon translocation to cell membrane in human PC3 cells at 50 uM by immunofluorescence analysis; assay type: cell-based; details: PC-3
Summary of the method: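 PC-3 cells on poly-L-lysine coverslips treated with agent 30 min then 100 nM TPA 5 min; fixed in 4% paraformaldehyde/4% sucrose, permeabilized, stained for PKCε with fluorescent secondary, imaged by microscopy; three independent experiments.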

[10] = biological target: T1, Protein kinase C epsilon type (Homo sapiens); assay: (§4) Inhibition of PKCepsilon-induced phosphorylation of Elk1 in human HeLa cells after 4 hrs by luciferase reporter gene assay; assay type: cell-based
Summary of the method: (§5)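 PathDetect HeLa-HLR Elk-1 trans-reporting cells (200 000/well, grown 24 h) starved 16 h in 0.5% FBS medium; agent 30 min, 50 nM TPA 5 min, washed, then 4 h in starvation medium with agent; luciferase read on 20 μg lysate protein; mean ±SD of three experiments normalized to control; IC50 by CalcuSyn.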

[11] = biological target: T2, Protein kinase C epsilon type; assay: as §4; assay type: cell-based; summary of the method: as §5
[12] = biological target: T1, Protein kinase C epsilon type (Homo sapiens); assay: Inhibition of PKCepsilon-induced phosphorylation of MARCKS in human HeLa cells at 50 uM by SDS-PAGE analysis; assay type: cell-based
Summary of the method: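 HeLa cells serum-starved 16 h, treated with 50 μM agent for 30 min with 100 nM TPA for the last 10 min; 150 μg lysate protein on SDS 8–16% gels, blotted for MARCKS pSer152/156 with tubulin loading control; densitometry of three independent experiments.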

HeLa [13] = assay: Antiproliferative activity against human HeLa cells expressing luciferase gene up to 50 uM; assay type: cell-based
Summary of the method: (§6)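 HeLa-HLR and PC-3 cells seeded ~10 000/well; agent added after 4 h at various concentrations for 72 h; growth read by SRB assay; mean ±SD of three independent experiments, triplicate samples each.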

PC-3 = assay: Antiproliferative activity against human PC3 cells expressing luciferase gene up to 50 uM; assay type: cell-based; summary of the method: as §6
HeLa [14] = assay: Antimigratory activity against human HeLa cells expressing doxycycline-inducible PKCepsilon at 25 uM after 24 hrs by scratch migration assay; assay type: functional, cell-based
Summary of the method: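 HeLa cells carrying doxycycline-inducible constitutively active PKCε grown to log phase; ~1 mm scratch made in monolayer with pipet tip, washed with PBS, then given 2 μg/mL doxycycline plus 25 μM test agent for 24 h; controls untreated or doxycycline plus DMSO; gap closure viewed by microscope.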

HeLa [15] = assay: Antiinvasive activity against human HeLa cells expressing doxycycline-inducible PKCepsilon at 25 uM after 24 hrs; assay type: functional, cell-based
Summary of the method: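 Invasion of HeLa cells carrying doxycycline-inducible constitutively active PKCε, PKCε expression induced with doxycycline, through reconstituted basement membrane matrix using a commercial invasion kit per manufacturer; mean of three experiments, normalized to control (100%), t test.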

Gallus gallus = species on record: Gallus gallus; assay: Antiangiogenic activity in chicken egg assessed as inhibition of VEGF-induced angiogenesis at 10 ng after 5 days by microscopic analysis; assay type: functional
Summary of the method: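 Hen eggs incubated 3 days at 37 °C, opened, incubated 7 more days; VEGF and test agent added on day 10; after 5 further days, vessel formation inspected by microscope.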

[16] = biological target: Protein kinase C alpha type (Homo sapiens) (UniProt P17252); assay: Inhibition of PKCalpha (unknown origin) at 50 uM
[17] = biological target: Protein kinase C beta type (Homo sapiens) (UniProt P05771); assay: Inhibition of PKCbeta1 (unknown origin) at 50 uM
[18] = biological target: Protein kinase C eta type (Homo sapiens) (UniProt P24723); assay: Inhibition of PKCeta (unknown origin) at 50 uM
[19] = biological target: Tyrosine-protein kinase BTK (Homo sapiens) (UniProt Q06187); assay: Inhibition of BTK (unknown origin) at 25 uM; values are per cent of control
[20] = biological target: Mitogen-activated protein kinase 3 (Homo sapiens) (UniProt P27361); assay: Inhibition of ERK1 (unknown origin) at 25 uM; values are per cent of control
[21] = biological target: Serine/threonine-protein kinase pim-3 (Homo sapiens) (UniProt Q86V86); assay: Inhibition of PIM3 (unknown origin) at 25 uM; values are per cent of control
[22] = biological target: Ribosomal protein S6 kinase alpha-3 (Homo sapiens) (UniProt P51812); assay: Inhibition of RSK2 (unknown origin) at 25 uM; values are per cent of control
[23] = biological target: T3, NUAK family SNF1-like kinase 1 (Homo sapiens) (UniProt O60285); assay: Inhibition of NUAK1 (unknown origin) at 25 uM; values are per cent of control
T3 sequence (whole entry): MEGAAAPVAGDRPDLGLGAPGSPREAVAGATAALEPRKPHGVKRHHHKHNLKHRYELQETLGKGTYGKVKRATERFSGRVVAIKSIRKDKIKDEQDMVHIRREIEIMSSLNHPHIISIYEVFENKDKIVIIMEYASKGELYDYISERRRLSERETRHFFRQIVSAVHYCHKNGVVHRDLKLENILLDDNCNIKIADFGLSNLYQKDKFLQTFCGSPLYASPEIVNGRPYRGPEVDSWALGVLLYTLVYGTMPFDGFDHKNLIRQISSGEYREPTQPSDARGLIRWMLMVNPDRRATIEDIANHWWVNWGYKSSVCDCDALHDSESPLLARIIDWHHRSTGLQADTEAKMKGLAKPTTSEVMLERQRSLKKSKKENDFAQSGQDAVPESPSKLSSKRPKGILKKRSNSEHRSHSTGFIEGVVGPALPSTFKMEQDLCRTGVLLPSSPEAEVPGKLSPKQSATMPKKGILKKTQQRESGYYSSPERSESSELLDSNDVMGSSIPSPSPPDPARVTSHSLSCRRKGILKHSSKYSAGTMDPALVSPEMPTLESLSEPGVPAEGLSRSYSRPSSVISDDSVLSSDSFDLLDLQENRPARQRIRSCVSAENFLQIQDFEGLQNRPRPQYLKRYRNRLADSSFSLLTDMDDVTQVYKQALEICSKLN

[24] = biological target: T1, Protein kinase C epsilon type (Homo sapiens); assay: Inhibition of recombinant PKCepsilon (unknown origin)-MBP-tagged RACK2 interaction at 25 uM after 1 hr by ELISA-based assay relative to untreated control; values are per cent of control

Sequence of Protein kinase C beta type (Homo sapiens) (P05771 2-671 limits assumed): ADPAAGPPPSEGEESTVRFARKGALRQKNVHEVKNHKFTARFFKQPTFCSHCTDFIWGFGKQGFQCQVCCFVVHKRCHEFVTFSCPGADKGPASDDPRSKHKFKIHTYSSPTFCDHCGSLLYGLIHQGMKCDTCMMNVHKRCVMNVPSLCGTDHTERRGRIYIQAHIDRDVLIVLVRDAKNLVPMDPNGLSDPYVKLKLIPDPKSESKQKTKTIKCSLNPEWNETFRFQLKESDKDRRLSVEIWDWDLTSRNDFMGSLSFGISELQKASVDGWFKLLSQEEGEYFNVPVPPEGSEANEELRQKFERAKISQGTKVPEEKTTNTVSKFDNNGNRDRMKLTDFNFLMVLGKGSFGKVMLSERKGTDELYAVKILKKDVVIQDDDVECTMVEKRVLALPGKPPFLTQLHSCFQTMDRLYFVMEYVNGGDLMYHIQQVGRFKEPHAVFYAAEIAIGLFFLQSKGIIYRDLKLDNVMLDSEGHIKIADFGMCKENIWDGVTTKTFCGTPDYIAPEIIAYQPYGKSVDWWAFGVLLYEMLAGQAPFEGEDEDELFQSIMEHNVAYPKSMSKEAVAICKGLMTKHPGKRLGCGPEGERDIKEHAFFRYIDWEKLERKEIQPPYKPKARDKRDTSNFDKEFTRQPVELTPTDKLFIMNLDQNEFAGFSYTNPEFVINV
Sequence of Protein kinase C eta type (Homo sapiens) (P24723 whole entry): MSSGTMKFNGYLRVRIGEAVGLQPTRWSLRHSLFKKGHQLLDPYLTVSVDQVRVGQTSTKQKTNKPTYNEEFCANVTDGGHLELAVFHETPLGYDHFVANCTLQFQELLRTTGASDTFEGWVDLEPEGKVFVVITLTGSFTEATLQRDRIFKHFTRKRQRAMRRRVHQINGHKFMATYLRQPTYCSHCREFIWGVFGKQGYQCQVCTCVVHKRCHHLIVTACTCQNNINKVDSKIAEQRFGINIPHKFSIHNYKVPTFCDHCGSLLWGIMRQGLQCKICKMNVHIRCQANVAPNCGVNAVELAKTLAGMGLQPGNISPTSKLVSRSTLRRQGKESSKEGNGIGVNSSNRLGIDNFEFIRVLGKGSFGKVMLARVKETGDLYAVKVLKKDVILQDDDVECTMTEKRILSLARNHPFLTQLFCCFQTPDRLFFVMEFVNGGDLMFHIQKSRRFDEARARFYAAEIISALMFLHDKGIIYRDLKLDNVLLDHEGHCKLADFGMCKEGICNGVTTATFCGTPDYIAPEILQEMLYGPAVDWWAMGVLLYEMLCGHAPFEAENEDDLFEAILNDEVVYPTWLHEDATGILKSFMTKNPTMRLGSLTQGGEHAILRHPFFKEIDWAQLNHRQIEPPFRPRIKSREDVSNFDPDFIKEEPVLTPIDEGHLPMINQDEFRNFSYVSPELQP
Sequence of Mitogen-activated protein kinase 3 (Homo sapiens) (P27361 whole entry): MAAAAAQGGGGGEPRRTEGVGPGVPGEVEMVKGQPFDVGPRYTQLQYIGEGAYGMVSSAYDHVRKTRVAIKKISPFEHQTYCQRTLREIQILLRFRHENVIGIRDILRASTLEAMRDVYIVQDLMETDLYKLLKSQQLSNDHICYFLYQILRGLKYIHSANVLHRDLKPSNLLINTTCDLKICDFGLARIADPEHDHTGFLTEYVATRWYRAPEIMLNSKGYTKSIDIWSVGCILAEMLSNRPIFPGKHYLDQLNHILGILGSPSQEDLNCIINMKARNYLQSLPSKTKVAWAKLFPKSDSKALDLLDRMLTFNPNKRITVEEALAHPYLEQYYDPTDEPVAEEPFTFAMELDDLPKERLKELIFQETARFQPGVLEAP
Sequence of Ribosomal protein S6 kinase alpha-3 (Homo sapiens) (P51812 whole entry): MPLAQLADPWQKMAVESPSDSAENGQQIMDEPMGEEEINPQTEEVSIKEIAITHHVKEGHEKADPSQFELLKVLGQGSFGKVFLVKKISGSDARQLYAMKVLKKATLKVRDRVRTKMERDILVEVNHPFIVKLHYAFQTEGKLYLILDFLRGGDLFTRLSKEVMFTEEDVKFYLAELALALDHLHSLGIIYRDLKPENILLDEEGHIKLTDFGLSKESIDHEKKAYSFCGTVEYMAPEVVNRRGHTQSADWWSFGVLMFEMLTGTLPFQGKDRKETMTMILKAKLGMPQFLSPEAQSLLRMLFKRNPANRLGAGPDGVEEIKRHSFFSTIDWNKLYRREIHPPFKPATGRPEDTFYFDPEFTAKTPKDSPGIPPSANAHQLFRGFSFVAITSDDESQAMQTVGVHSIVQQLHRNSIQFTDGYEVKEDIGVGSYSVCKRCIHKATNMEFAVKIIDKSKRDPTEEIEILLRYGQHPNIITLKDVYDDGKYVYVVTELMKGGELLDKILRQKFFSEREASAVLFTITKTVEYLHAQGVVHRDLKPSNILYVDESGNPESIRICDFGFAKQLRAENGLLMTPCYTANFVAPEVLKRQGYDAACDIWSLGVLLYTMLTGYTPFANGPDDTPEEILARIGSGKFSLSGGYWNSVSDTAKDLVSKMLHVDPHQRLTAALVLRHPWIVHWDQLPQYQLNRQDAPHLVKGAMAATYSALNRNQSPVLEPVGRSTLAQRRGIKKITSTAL
Sequence of Protein kinase C delta type (Homo sapiens) (Q05655 whole entry, looked up): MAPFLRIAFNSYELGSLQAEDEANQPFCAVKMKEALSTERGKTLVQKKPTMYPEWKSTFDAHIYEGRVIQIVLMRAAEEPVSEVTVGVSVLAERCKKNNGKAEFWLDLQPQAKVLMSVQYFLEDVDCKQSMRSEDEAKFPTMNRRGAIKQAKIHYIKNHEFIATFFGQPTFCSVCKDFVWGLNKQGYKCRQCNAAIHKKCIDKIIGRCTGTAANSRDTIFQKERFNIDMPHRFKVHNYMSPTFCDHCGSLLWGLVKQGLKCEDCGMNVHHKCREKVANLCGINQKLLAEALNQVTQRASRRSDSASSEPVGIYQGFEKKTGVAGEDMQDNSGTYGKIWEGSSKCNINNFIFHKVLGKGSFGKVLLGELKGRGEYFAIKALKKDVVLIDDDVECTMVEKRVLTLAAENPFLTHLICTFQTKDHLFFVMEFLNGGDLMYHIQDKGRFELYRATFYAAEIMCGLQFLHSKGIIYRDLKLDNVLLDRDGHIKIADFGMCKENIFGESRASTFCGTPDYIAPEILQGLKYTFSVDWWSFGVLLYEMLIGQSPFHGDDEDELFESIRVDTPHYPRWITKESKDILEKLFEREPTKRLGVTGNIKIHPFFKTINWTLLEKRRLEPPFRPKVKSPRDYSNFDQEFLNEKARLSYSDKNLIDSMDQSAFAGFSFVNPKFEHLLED
Sequence of Tyrosine-protein kinase BTK (Homo sapiens) (Q06187 whole entry): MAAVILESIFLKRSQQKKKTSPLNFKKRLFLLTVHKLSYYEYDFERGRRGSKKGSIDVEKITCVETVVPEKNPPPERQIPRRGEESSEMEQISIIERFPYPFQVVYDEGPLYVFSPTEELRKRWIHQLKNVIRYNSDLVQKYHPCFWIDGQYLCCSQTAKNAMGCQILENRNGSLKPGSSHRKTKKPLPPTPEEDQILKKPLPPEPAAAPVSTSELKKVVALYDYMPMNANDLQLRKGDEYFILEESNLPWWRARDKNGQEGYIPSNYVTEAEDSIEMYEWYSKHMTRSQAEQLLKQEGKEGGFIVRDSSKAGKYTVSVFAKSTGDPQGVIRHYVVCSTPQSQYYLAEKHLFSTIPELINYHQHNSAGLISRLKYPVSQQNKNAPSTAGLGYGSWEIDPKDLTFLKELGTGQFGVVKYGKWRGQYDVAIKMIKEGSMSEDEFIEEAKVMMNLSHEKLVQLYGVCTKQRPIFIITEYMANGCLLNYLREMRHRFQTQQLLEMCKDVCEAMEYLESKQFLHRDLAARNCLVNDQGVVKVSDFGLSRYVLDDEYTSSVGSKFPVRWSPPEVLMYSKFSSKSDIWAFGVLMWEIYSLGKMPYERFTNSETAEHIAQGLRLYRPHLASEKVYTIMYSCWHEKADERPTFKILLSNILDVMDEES

SMILES: CC(=O)c1cccc(NC(=O)c2sc3nc4cc5c(cc4cc3c2N)OCCO5)c1
inhibition [1]: Dose-dependent effect
IC50 [2]: 5.9 µM
residual binding, % of control [3]: 23.6%
inhibition [4]: inactive
inhibition [5]: Active
inhibition [6]: inactive
inhibition [7]: Active
inhibition [8]: inactive
inhibition [9]: Active
inhibition [10]: Dose-dependent effect
IC50 [11]: 11.2 µM
inhibition [12]: Active
Activity (HeLa [13]): Non-toxic
Activity (PC-3): Non-toxic
inhibition (HeLa [14]): Active
inhibition (HeLa [15]): Active
inhibition (Gallus gallus): Active
inhibition [16]: 80%
inhibition [17]: 80%
inhibition [18]: 80%
residual activity [19]: 42%
residual activity [20]: 55%
residual activity [21]: 46%
residual activity [22]: 27%
residual activity [23]: 49%
residual activity [24]: 13.3%

SMILES: CC(=O)c1cccc(NC(=O)c2cc3cc4cc5c(cc4nc3s2)OCO5)c1
residual binding, % of control [1]: 51.2%

SMILES: COC(=O)c1cccc(NC(=O)c2sc3nc4cc5c(cc4cc3c2N)OCCO5)c1
residual binding, % of control [1]: 90.9%

SMILES: CC(=O)c1cccc(NC(=O)c2sc3nc4cc5c(cc4cc3c2N)OCO5)c1
residual binding, % of control [1]: 58.9%

SMILES: Nc1c(C(=O)Nc2cccc(Cl)c2)sc2nc3cc4c(cc3cc12)OCCO4
residual binding, % of control [1]: 58%

SMILES: COC(=O)c1cccc(NC(=O)c2sc3nc4cc5c(cc4cc3c2N)OCO5)c1
residual binding, % of control [1]: 30.8%

SMILES: Nc1c(C(=O)Nc2cccc(Cl)c2Cl)sc2nc3cc4c(cc3cc12)OCCO4
residual binding, % of control [1]: 57.6%

Continued, values first:

residual binding, % of control [1]: 60.8%
SMILES: COc1ccc2cc3c(N)c(C(=O)Nc4c(C)cccc4C)sc3nc2c1

residual binding, % of control [1]: 29.6%
SMILES: CCOC(=O)c1cccc(NC(=O)c2sc3nc4ccc(OC)cc4cc3c2N)c1

residual binding, % of control [1]: 32.9%
SMILES: COc1ccc2nc3sc(C(=O)Nc4ccc(N5CCOCC5)cc4)c(N)c3cc2c1

residual binding, % of control [1]: 42.7%
SMILES: COc1ccc(NC(=O)c2sc3nc4ccccc4cc3c2N)cc1
